Measurements from ChEMBL document CHEMBL1124761, “Polyamine analogues with antitumor activity” (J Med Chem, 1990).
Activity calls are given as the source filed them. No cut-off for these calls is given here.

Legend:
L1210 [1] = assay: Tested for the T/C (survival time treated/survival time control x 100) after intraperitoneal administration of 50 mg/Kg in 10 E 5 L1210 cells on day 0; not active; format: functional; details: Mus musculus
[2] = Tested for in vitro half life period against polyamine oxidase after intraperitoneal administration; format: ADME; details: ip
[3] = target: Peroxisomal N(1)-acetyl-spermine/spermidine oxidase (Mus musculus) (UniProt Q8C0L6); assay: Tested for the in vivo inhibitory activity against polyamine oxidase in mice at a dose of 1 mg/kg; format: functional, organism-based; set-up: dose 1 mg/kg
Method in brief: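 Mice received drug ip 24 h before sacrifice. Liver homogenised and polyamine oxidase activity assayed. Protein by Bradford method with BSA standard.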

L1210 [4] = assay: (§1) Antitumor activity against L1210 leukemia in BDF1 male mice at the dose of 10 mg/kg; format: functional, Mus musculus
Method in brief: (§2)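 BDF1 male mice were inoculated ip with 10^5 L1210 cells on day 0. Agents were given ip once daily on days 1-9, alone or with diallenylputrescine at 2.5 or 5.0 mg/kg. Mean survival time was reported ± SD (n=5). %T/C = treated survival/control survival × 100.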

L1210 [5] = assay: (§3) Antitumor activity against L1210 leukemia in BDF1 male mice at the dose of 10 mg/kg when given with 5.0 mg/kg of diallenylputrescine; format: functional, Mus musculus; method in brief: as §2
L1210 [6] = assay: (§4) Antitumor activity against L1210 leukemia in BDF1 male mice at the dose of 5 mg/kg; format: functional, Mus musculus; set-up: unit not given here; method in brief: as §2
L1210 [7] = assay: (§5) Antitumor activity against L1210 leukemia in BDF1 male mice at the dose of 5 mg/kg when given with 5.0 mg/kg of diallenylputrescine; format: functional, Mus musculus; method in brief: as §2
L1210 [8] = assay: as §1; format: functional, Mus musculus; remark: listed apart in the source
Method in brief: (§6)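 L1210 leukemia, 10^5 cells inoculated ip into BDF1 male mice on day 0. Analogue given ip once daily on days 1-9; where stated, diallenylputrescine (PAO inhibitor) was co-given at 2.5 or 5.0 mg/kg. Mean survival time ± SD (n=5). %T/C = treated survival time/control survival time × 100.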

L1210 [9] = assay: as §3; format: functional, Mus musculus; method in brief: as §6; remark: listed apart in the source
L1210 [10] = assay: as §4; format: functional, Mus musculus; method in brief: as §6
L1210 [11] = assay: as §5; format: functional, Mus musculus; method in brief: as §6; remark: listed apart in the source
L1210 [12] = assay: Tested for the T/C (survival time treated /survival time control x 100) after intraperitoneal administration of 5 mg/kg in 10 E 5 L1210 cells on day 0; format: functional, Mus musculus
Method in brief: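 Male BDF1 mice, in groups of six, were inoculated ip with 10^5 L1210 cells on day 0. Tetrahydrochloride salts were given at 5 mg/kg every 3 h (×4) on days 3-5. T/C = survival time treated/survival time control × 100.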

L1210 [13] = assay: (§7) Antitumor activity against L1210 leukemia in BDF1 male mice at the dose of 5 mg/kg when given with 2.5 mg/kg of diallenylputrescine; format: functional, Mus musculus; method in brief: as §2
L1210 [14] = assay: as §7; format: functional, Mus musculus; method in brief: as §6; remark: listed apart in the source
L1210 [15] = assay: Modulation of the antitumor activity against L1210 Leukemia at 25 mg/kg along with 25 mg/kg putrescine days 1-7, 1 dose / day; format: functional, Mus musculus
L1210 [16] = assay: Modulation of the antitumor activity against L1210 Leukemia at 25 mg/kg along with 25 mg/kg spermidine days 1-7, 1 dose / day; format: functional, Mus musculus
L1210 [17] = assay: Modulation of the antitumor activity against L1210 Leukemia by 25 mg/kg ip days 1-7, 1 dose/day; format: functional, Mus musculus; details: route intraperitoneal
L1210 [18] = assay: Effect of 25 mg/kg putrescine or spermidine coadministered with 25 mg/kg compound on the tumor cell concentration (L1210) of compound; format: functional, Mus musculus
Method in brief: (§8)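 BDF1 male mice bearing ip L1210 cells. Starting day 4, ip dosing with analogue, alone or with putrescine or spermidine, at the doses indicated. Killed 4 h after the final dose; tumour cells recovered by peritoneal lavage. Drug and polyamines quantified by HPLC, pmol/10^6 cells, mean of three determinations.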

L1210 [19] = assay: Effect of 25 mg/kg putrescine or spermidine coadministered with 25 mg/kg compound on the tumor cell concentration (L1210) of putrescine; format: functional, Mus musculus; method in brief: as §8
L1210 [20] = assay: Effect of 25 mg/kg putrescine or spermidine coadministered with 25 mg/kg compound on the tumor cell concentration (L1210) of spermidine; format: functional, Mus musculus; method in brief: as §8
L1210 [21] = assay: Effect of 25 mg/kg putrescine or spermidine coadministered with 25 mg/kg compound on the tumor cell concentration (L1210) of spermine; format: functional, Mus musculus; method in brief: as §8
L1210 [22] = assay: Effect of 25 mg/kg putrescine coadministered with 25 mg/kg compound on the tumor cell concentration (L1210) of compound; format: functional, Mus musculus; method in brief: as §8
L1210 [23] = assay: Effect of 25 mg/kg putrescine coadministered with 25 mg/kg compound on the tumor cell concentration (L1210) of putrescine; format: functional, Mus musculus; method in brief: as §8
L1210 [24] = assay: Effect of 25 mg/kg putrescine coadministered with 25 mg/kg compound on the tumor cell concentration (L1210) of spermidine; format: functional, Mus musculus; method in brief: as §8
L1210 [25] = assay: Effect of 25 mg/kg putrescine coadministered with 25 mg/kg compound on the tumor cell concentration (L1210) of spermine; format: functional, Mus musculus; method in brief: as §8
L1210 [26] = assay: Effect of 25 mg/kg spermidine coadministered with 25 mg/kg compound on the tumor cell concentration (L1210) of compound; format: functional, Mus musculus; method in brief: as §8
L1210 [27] = assay: Effect of 25 mg/kg spermidine coadministered with 25 mg/kg compound on the tumor cell concentration (L1210) of putrescine; format: functional, Mus musculus; method in brief: as §8
L1210 [28] = assay: Effect of 25 mg/kg spermidine coadministered with 25 mg/kg compound on the tumor cell concentration (L1210) of spermidine; format: functional, Mus musculus; method in brief: as §8
L1210 [29] = assay: Effect of 25 mg/kg spermidine coadministered with 25 mg/kg compound on the tumor cell concentration (L1210) of spermine; format: functional, Mus musculus; method in brief: as §8
L1210 [30] = assay: Tested for the T/C (survival time treated /survival time control x 100) after intraperitoneal administration of 25 mg/kg in 10 E 5 L1210 cells on day 0; format: functional, Mus musculus

Peroxisomal N(1)-acetyl-spermine/spermidine oxidase (Mus musculus), sequence (Q8C0L6 whole entry): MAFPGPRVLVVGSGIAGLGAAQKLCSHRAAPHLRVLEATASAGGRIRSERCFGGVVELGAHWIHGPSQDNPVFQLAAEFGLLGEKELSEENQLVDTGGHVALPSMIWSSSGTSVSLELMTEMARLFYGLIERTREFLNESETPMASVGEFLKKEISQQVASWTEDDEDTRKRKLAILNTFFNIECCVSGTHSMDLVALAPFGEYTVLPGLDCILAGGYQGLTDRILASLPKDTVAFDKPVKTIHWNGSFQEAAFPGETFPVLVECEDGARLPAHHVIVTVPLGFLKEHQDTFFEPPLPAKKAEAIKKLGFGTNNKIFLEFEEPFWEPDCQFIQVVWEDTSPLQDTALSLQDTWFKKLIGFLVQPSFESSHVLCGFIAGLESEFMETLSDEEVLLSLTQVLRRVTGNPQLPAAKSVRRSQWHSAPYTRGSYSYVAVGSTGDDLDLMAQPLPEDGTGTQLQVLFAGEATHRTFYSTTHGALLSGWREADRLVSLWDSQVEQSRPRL

With `NCCCCCCCN` the T/C (L1210 [1]) was “inactive”.
In the case of `NCCCS(=O)(=O)CCCN`, the T/C (L1210 [1]) is reported as “inactive”.
In the case of `C=C=CCNCCCNCCCNCC=C=C`, the T50 [2] is reported as 4 min, the T/C (L1210 [1]) is reported as “inactive” and the PAO activity (pM min-1 mg-1) [3] is reported as 1.
`CNCCCNCCCCCCCCNCCCNC.Cl.Cl.Cl.Cl` showed a Mean survival time (L1210 [4]) of 13.8, a Mean survival time (L1210 [5]) of 25.4 and a Mean survival time (L1210 [6]) of 11.4. It also gave a Mean survival time (L1210 [7]) of 12.6, a T/C (L1210 [8]) of 172% and a T/C (L1210 [9]) of 317%. The T/C (L1210 [10]) was 142%, the T/C (L1210 [11]) was 157% and the T/C (L1210 [12]) was 206%.
In the case of `NCCCCCCCCNCCCN`, the T/C (L1210 [1]) is reported as “inactive”.
For `c1ccc(CNCCCNCCCCCCCCNCCCNCc2ccccc2)cc1`, the T/C (L1210 [1]) was “inactive”.
Work on `CC(N)CCNCCCCCCCCNCCC(C)N.Cl.Cl.Cl.Cl` (centres undefined) yielded a Mean survival time (L1210 [6]) of 13.3, a Mean survival time (L1210 [13]) of 25.6 and a T/C (L1210 [10]) of 195%. For the same molecule, the T/C (L1210 [14]) was 376% and the T/C (L1210 [12]) was 206%.
With `CN(C)CCCNCCCN(C)C` the T/C (L1210 [1]) was “inactive”.
In the case of `C=C=CCNCCCNCCCCCCCCNCCCNCC=C=C.Cl.Cl.Cl.Cl`, the T50 [2] is reported as 2 min, the T/C (L1210 [1]) is reported as “inactive” and the PAO activity [3] is reported as 4.1 pM/min.
For `CN(CCCN)CCCN`, the T/C (L1210 [1]) was “inactive”.
With `NCCCCSCCCN` the T/C (L1210 [1]) was “inactive”.
For `Cl.Cl.Cl.Cl.NCCCNCCCCCCCCNCCCN`, the Mean survival time (L1210 [15]) was 15 days, the Mean survival time (L1210 [16]) was 8.3 days and the Mean survival time (L1210 [17]) was 16.2 days. The Effect (L1210 [18]) was 580 pM (10e6*cells)-1, the Effect (L1210 [19]) was 37.4 pM (10e6*cells)-1 and the Effect (L1210 [20]) was 1711 pM (10e6*cells)-1. For the same molecule, the Effect (L1210 [21]) was 1110 pM (10e6*cells)-1 and the T/C (L1210 [12]) was 350%.
For `CCCNCCCNCCCCCCCCNCCCNCCC`, the T/C (L1210 [1]) was “inactive”.
With `CCNCCCNCCCCCCCCNCCCN.Cl.Cl.Cl.Cl` the Mean survival time (L1210 [4]) was 9, the Mean survival time (L1210 [5]) was 12.4 and the Mean survival time (L1210 [6]) was 7.6. The Mean survival time (L1210 [7]) was 8.4, the T/C (L1210 [8]) was 112% and the T/C (L1210 [9]) was 155%. For the same molecule, the T/C (L1210 [10]) was 100%, the T/C (L1210 [11]) was 105% and the T/C (L1210 [12]) was 145%.
In the case of `CNCCCCCCCCNC`, the T/C (L1210 [1]) is reported as “inactive”.
With `CNCCCNCCCNC` the T/C (L1210 [1]) was “inactive”.
For `NCCCCCCCCN`, the T/C (L1210 [1]) was “inactive”.
With `CC(CCN)NCCCCCCCCNC(C)CCN` (centres undefined) the T/C (L1210 [1]) was “inactive”.
For `CCNCCCNCCCCCCCCNCCCNCC.Cl.Cl.Cl.Cl`, the Mean survival time (L1210 [4]) was 9, the Mean survival time (L1210 [5]) was 23 and the Mean survival time (L1210 [6]) was 9.8. The Mean survival time (L1210 [7]) was 11.4, the T/C (L1210 [8]) was 112% and the T/C (L1210 [9]) was 287%. It also gave a T/C (L1210 [10]) of 122%, a T/C (L1210 [11]) of 142% and a T/C (L1210 [12]) of 135%.
With `CN(C)CCCNCCCCCCCCNCCCN(C)C` the T/C (L1210 [1]) was “inactive”.
In the case of `CN(CCCN)CCCCCCCCN(C)CCCN`, the T/C (L1210 [1]) is reported as “inactive”.
For `NCCCCN.NCCCNCCCCCCCCNCCCN`, the Effect (L1210 [22]) was 520 pM (10e6*cells)-1, the Effect (L1210 [23]) was 120 pM (10e6*cells)-1 and the Effect (L1210 [24]) was 1060 pM (10e6*cells)-1. For the same molecule, the Effect (L1210 [25]) was 799 pM (10e6*cells)-1.
For `NCCCSCCCN`, the T/C (L1210 [1]) was “inactive”.
With `NCCCCNCCCN.NCCCNCCCCCCCCNCCCN` the Effect (L1210 [26]) was 114 pM (10e6*cells)-1, the Effect (L1210 [27]) was 51.7 pM (10e6*cells)-1 and the Effect (L1210 [28]) was 2174 pM (10e6*cells)-1. For the same molecule, the Effect (L1210 [29]) was 817 pM (10e6*cells)-1.
Work on `NCCCNCCCN` [NORSPERMIDINE] yielded a T/C (L1210 [30]) of 179%.
For `NCCCNCCCOCCCNCCCN`, the T/C (L1210 [1]) was “inactive”.
With `CCCCNCCCNCCCCCCCCNCCCNCCCC` the T/C (L1210 [1]) was “inactive”.
With `C=C=CCNCCCCNCC=C=C` the T50 [2] was 1 min.
For `NCCCOCCCN`, the T/C (L1210 [1]) was “inactive”.
